Test results taken from ChEMBL document CHEMBL3632558, “Synthesis, antimycobacterial and antibacterial activity of l-[(1R,2S)-2-fluorocyclopropyl]naphthyridone derivatives containing an oxime-functionalized pyrrolidine moiety” (2015).
≈ marks a conversion by molar mass, not a printed value.

How the values were obtained:
Assay type in all cases: functional
[1] = system: Staphylococcus epidermidis; assay: Antibacterial activity against methicillin-resistant Staphylococcus epidermidis 14-37 after 18 to 24 hrs
Enterococcus faecium [2] = assay: Antibacterial activity against Enterococcus faecium 14-2 after 18 to 24 hrs
How it was run: (§1)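 MIC by standard NCCLS reference procedure (M100-S11); lowest concentration of compound inhibiting visible bacterial growth after incubation at 35 °C for 18–24 h, read as complete inhibition of growth. Ciprofloxacin, levofloxacin and moxifloxacin run alongside as reference agents.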

Enterococcus faecium [3] = assay: Antibacterial activity against Enterococcus faecium 14-1 after 18 to 24 hrs; how it was run: as §1
Staphylococcus aureus [4] = assay: Antibacterial activity against Staphylococcus aureus CMCC 26003 after 18 to 24 hrs; how it was run: as §1
Staphylococcus aureus [5] = assay: Antibacterial activity against methicillin-sensitive Staphylococcus aureus 14-2 after 18 to 24 hrs; how it was run: as §1
Pseudomonas aeruginosa [6] = assay: Antibacterial activity against Pseudomonas aeruginosa 14-16 after 18 to 24 hrs; how it was run: as §1
Enterococcus faecalis [7] = assay: Antibacterial activity against Enterococcus faecalis 14-2 after 18 to 24 hrs; how it was run: as §1
[8] = system: Staphylococcus epidermidis; assay: Antibacterial activity against methicillin-sensitive Staphylococcus epidermidis 14-2 after 18 to 24 hrs; how it was run: as §1
Pseudomonas aeruginosa [9] = assay: Antibacterial activity against Pseudomonas aeruginosa 14-14 after 18 to 24 hrs; how it was run: as §1
Staphylococcus aureus [10] = assay: Antibacterial activity against methicillin-sensitive Staphylococcus aureus 14-1 after 18 to 24 hrs; how it was run: as §1
Klebsiella pneumoniae [11] = assay: Antibacterial activity against Klebsiella pneumoniae 14-3 after 18 to 24 hrs; how it was run: as §1
Klebsiella pneumoniae [12] = assay: Antibacterial activity against Klebsiella pneumoniae 14-2 after 18 to 24 hrs; how it was run: as §1
[13] = system: Staphylococcus epidermidis; assay: Antibacterial activity against methicillin-resistant Staphylococcus epidermidis 14-21 after 18 to 24 hrs
Pseudomonas aeruginosa [14] = assay: Antibacterial activity against Pseudomonas aeruginosa 14-15 after 18 to 24 hrs; how it was run: as §1
Klebsiella pneumoniae [15] = assay: Antibacterial activity against ESBL-positive Klebsiella pneumoniae 14-18 after 18 to 24 hrs; how it was run: as §1
Klebsiella pneumoniae [16] = assay: Antibacterial activity against Klebsiella pneumoniae 14-4 after 18 to 24 hrs; how it was run: as §1
Enterococcus faecium [17] = assay: Antibacterial activity against Enterococcus faecium 14-6 after 18 to 24 hrs; how it was run: as §1
Klebsiella pneumoniae [18] = assay: Antibacterial activity against ESBL-positive Klebsiella pneumoniae 14-19 after 18 to 24 hrs; how it was run: as §1
Streptococcus pneumoniae = assay: Antibacterial activity against Streptococcus pneumoniae ATCC 19615 after 18 to 24 hrs; how it was run: as §1
[19] = system: Staphylococcus epidermidis; assay: Antibacterial activity against methicillin-resistant Staphylococcus epidermidis 14-39 after 18 to 24 hrs
Escherichia coli [20] = assay: Antibacterial activity against Escherichia coli 14-1 after 18 to 24 hrs; how it was run: as §1
Pseudomonas aeruginosa [21] = assay: Antibacterial activity against Pseudomonas aeruginosa 14-19 after 18 to 24 hrs; how it was run: as §1
Staphylococcus aureus [22] = assay: Antibacterial activity against methicillin-sensitive Staphylococcus aureus 14-3 after 18 to 24 hrs; how it was run: as §1
Staphylococcus aureus [23] = assay: Antibacterial activity against methicillin-resistant Staphylococcus aureus 14-5 after 18 to 24 hrs
Escherichia coli [24] = assay: Antibacterial activity against ESBL-positive Escherichia coli 14-1 after 18 to 24 hrs; how it was run: as §1
[25] = system: Staphylococcus epidermidis; assay: Antibacterial activity against methicillin-resistant Staphylococcus epidermidis 14-22 after 18 to 24 hrs
Pseudomonas aeruginosa [26] = assay: Antibacterial activity against Pseudomonas aeruginosa 14-9 after 18 to 24 hrs; how it was run: as §1
Enterococcus faecium [27] = assay: Antibacterial activity against Enterococcus faecium 14-5 after 18 to 24 hrs; how it was run: as §1
Escherichia coli [28] = assay: Antibacterial activity against ESBL-positive Escherichia coli 14-2 after 18 to 24 hrs; how it was run: as §1
Enterococcus faecalis [29] = assay: Antibacterial activity against Enterococcus faecalis 14-1 after 18 to 24 hrs; how it was run: as §1
Staphylococcus aureus [30] = assay: Antibacterial activity against methicillin-resistant Staphylococcus aureus 14-4 after 18 to 24 hrs
[31] = system: Mycobacterium tuberculosis; assay: Antimycobacterial activity against Mycobacterium tuberculosis H37Rv ATCC 27294 by alamar blue assay
How it was run: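 Microplate Alamar Blue Assay; MIC is the lowest concentration giving ≥90% reduction in fluorescence relative to the mean of replicate bacterium-only controls. MDR strain 6133 is resistant to isoniazid and rifampicin.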

Pseudomonas aeruginosa [32] = assay: Antibacterial activity against Pseudomonas aeruginosa ATCC 27853 after 18 to 24 hrs; how it was run: as §1
Escherichia coli [33] = assay: Antibacterial activity against Escherichia coli ATCC 25922 after 18 to 24 hrs; how it was run: as §1
Staphylococcus aureus [34] = assay: Antibacterial activity against methicillin-sensitive Staphylococcus aureus 14-4 after 18 to 24 hrs; how it was run: as §1
Escherichia coli [35] = assay: Antibacterial activity against Escherichia coli 14-2 after 18 to 24 hrs; how it was run: as §1
Klebsiella pneumoniae [36] = assay: Antibacterial activity against Klebsiella pneumoniae 14-1 after 18 to 24 hrs; how it was run: as §1
Klebsiella pneumoniae [37] = assay: Antibacterial activity against ESBL-positive Klebsiella pneumoniae 14-17 after 18 to 24 hrs; how it was run: as §1

SMILES | MIC [1] [µg/mL] | MIC (Enterococcus faecium [2]) [µg/mL] | MIC (Enterococcus faecium [3]) [µg/mL] | MIC (Staphylococcus aureus [4]) [µg/mL] | MIC (Staphylococcus aureus [5]) [µg/mL] | MIC (Pseudomonas aeruginosa [6]) [µg/mL] | MIC (Enterococcus faecalis [7]) [µg/mL] | MIC [8] [µg/mL] | MIC (Pseudomonas aeruginosa [9]) [µg/mL] | MIC (Staphylococcus aureus [10]) [µg/mL] | MIC (Klebsiella pneumoniae [11]) [µg/mL] | MIC (Klebsiella pneumoniae [12]) [µg/mL] | MIC [13] [µg/mL] | MIC (Pseudomonas aeruginosa [14]) [µg/mL] | MIC (Klebsiella pneumoniae [15]) [µg/mL] | MIC (Klebsiella pneumoniae [16]) [µg/mL] | MIC (Enterococcus faecium [17]) [µg/mL] | MIC (Klebsiella pneumoniae [18]) [µg/mL] | MIC (Streptococcus pneumoniae) [µg/mL] | MIC [19] [µg/mL] | further results
COc1cc(CO/N=C2\CN(c3nc4c(cc3F)c(=O)c(C(=O)O)cn4[C@@H]3C[C@@H]3F)CC2CN)cc(OC)c1 (some centres undefined) | 16 (≈ 29.4 µM) | 4 (≈ 7.36 µM) | 2 (≈ 3.68 µM) | < 0.008 | < 0.008 | 32 (≈ 58.9 µM) | 1 (≈ 1.84 µM) | 16 (≈ 29.4 µM) | 32 (≈ 58.9 µM) | 4 (≈ 7.36 µM) | 64 (≈ 118 µM) | > 128 | 4 (≈ 7.36 µM) | 32 (≈ 58.9 µM) | 16 (≈ 29.4 µM) | > 128 | 16 (≈ 29.4 µM) | 128 (≈ 235 µM) | 0.06 (≈ 0.11 µM) | 16 (≈ 29.4 µM) | MIC (Escherichia coli [20]): > 128 µg/mL; MIC (Pseudomonas aeruginosa [21]): 16 µg/mL (≈ 29.4 µM); MIC (Staphylococcus aureus [22]): 0.015 µg/mL (≈ 0.0276 µM); MIC (Staphylococcus aureus [23]): 8 µg/mL (≈ 14.7 µM); MIC (Escherichia coli [24]): 4 µg/mL (≈ 7.36 µM); MIC [25]: 4 µg/mL (≈ 7.36 µM); MIC (Pseudomonas aeruginosa [26]): 32 µg/mL (≈ 58.9 µM); MIC (Enterococcus faecium [27]): 8 µg/mL (≈ 14.7 µM); MIC (Escherichia coli [28]): > 128 µg/mL; MIC (Enterococcus faecalis [29]): 16 µg/mL (≈ 29.4 µM); MIC (Staphylococcus aureus [30]): 16 µg/mL (≈ 29.4 µM); MIC90 [31]: 0.375 µg/mL (≈ 0.69 µM); MIC (Pseudomonas aeruginosa [32]): 8 µg/mL (≈ 14.7 µM); MIC (Escherichia coli [33]): 2 µg/mL (≈ 3.68 µM); MIC (Staphylococcus aureus [34]): 0.015 µg/mL (≈ 0.0276 µM); MIC (Escherichia coli [35]): > 128 µg/mL; MIC (Klebsiella pneumoniae [36]): 128 µg/mL (≈ 235 µM); MIC (Klebsiella pneumoniae [37]): 16 µg/mL (≈ 29.4 µM)
NCC1CN(c2nc3c(cc2F)c(=O)c(C(=O)O)cn3[C@@H]2C[C@@H]2F)C/C1=N\OCc1ccc2c(c1)OCO2 (some centres undefined) | 6 (≈ 11.4 µM) | 1 (≈ 1.9 µM) | 1 (≈ 1.9 µM) | < 0.008 | < 0.008 | 8 (≈ 15.2 µM) | < 0.008 | 32 (≈ 60.7 µM) | 8 (≈ 15.2 µM) | 4 (≈ 7.58 µM) | 128 (≈ 243 µM) | 128 (≈ 243 µM) | 4 (≈ 7.58 µM) | 8 (≈ 15.2 µM) | 4 (≈ 7.58 µM) | 128 (≈ 243 µM) | 4 (≈ 7.58 µM) | 128 (≈ 243 µM) | 0.03 (≈ 0.0569 µM) | 8 (≈ 15.2 µM) | MIC (Escherichia coli [20]): 32 µg/mL (≈ 60.7 µM); MIC (Pseudomonas aeruginosa [21]): 8 µg/mL (≈ 15.2 µM); MIC (Staphylococcus aureus [22]): 8 µg/mL (≈ 15.2 µM); MIC (Staphylococcus aureus [23]): 8 µg/mL (≈ 15.2 µM); MIC (Escherichia coli [24]): 8 µg/mL (≈ 15.2 µM); MIC [25]: 4 µg/mL (≈ 7.58 µM); MIC (Pseudomonas aeruginosa [26]): 8 µg/mL (≈ 15.2 µM); MIC (Enterococcus faecium [27]): 8 µg/mL (≈ 15.2 µM); MIC (Escherichia coli [28]): 64 µg/mL (≈ 121 µM); MIC (Enterococcus faecalis [29]): 16 µg/mL (≈ 30.3 µM); MIC (Staphylococcus aureus [30]): 16 µg/mL (≈ 30.3 µM); MIC90 [31]: < 0.25 µg/mL; MIC (Pseudomonas aeruginosa [32]): 8 µg/mL (≈ 15.2 µM); MIC (Escherichia coli [33]): < 0.008 µg/mL; MIC (Staphylococcus aureus [34]): < 0.008 µg/mL; MIC (Escherichia coli [35]): 32 µg/mL (≈ 60.7 µM); MIC (Klebsiella pneumoniae [36]): 128 µg/mL (≈ 243 µM); MIC (Klebsiella pneumoniae [37]): 8 µg/mL (≈ 15.2 µM)
CO/N=C1\CN(c2nc3c(cc2F)c(=O)c(C(=O)O)cn3[C@@H]2C[C@@H]2F)CC1(C)CN (some centres undefined) | 8 (≈ 19 µM) | 2 (≈ 4.75 µM) | 2 (≈ 4.75 µM) | < 0.008 | 0.015 (≈ 0.0356 µM) | 8 (≈ 19 µM) | 0.125 (≈ 0.297 µM) | 16 (≈ 38 µM) | 8 (≈ 19 µM) | 2 (≈ 4.75 µM) | 128 (≈ 304 µM) | > 128 | 2 (≈ 4.75 µM) | 8 (≈ 19 µM) | 4 (≈ 9.49 µM) | 64 (≈ 152 µM) | 8 (≈ 19 µM) | 128 (≈ 304 µM) | 0.015 (≈ 0.0356 µM) | 8 (≈ 19 µM) | MIC (Escherichia coli [20]): 32 µg/mL (≈ 75.9 µM); MIC (Pseudomonas aeruginosa [21]): 8 µg/mL (≈ 19 µM); MIC (Staphylococcus aureus [22]): < 0.008 µg/mL; MIC (Staphylococcus aureus [23]): 4 µg/mL (≈ 9.49 µM); MIC (Escherichia coli [24]): 4 µg/mL (≈ 9.49 µM); MIC [25]: 8 µg/mL (≈ 19 µM); MIC (Pseudomonas aeruginosa [26]): 4 µg/mL (≈ 9.49 µM); MIC (Enterococcus faecium [27]): 4 µg/mL (≈ 9.49 µM); MIC (Escherichia coli [28]): 64 µg/mL (≈ 152 µM); MIC (Enterococcus faecalis [29]): 32 µg/mL (≈ 75.9 µM); MIC (Staphylococcus aureus [30]): 8 µg/mL (≈ 19 µM); MIC90 [31]: 0.372 µg/mL (≈ 0.883 µM); MIC (Pseudomonas aeruginosa [32]): 2 µg/mL (≈ 4.75 µM); MIC (Escherichia coli [33]): 0.03 µg/mL (≈ 0.0712 µM); MIC (Staphylococcus aureus [34]): 0.015 µg/mL (≈ 0.0356 µM); MIC (Escherichia coli [35]): 32 µg/mL (≈ 75.9 µM); MIC (Klebsiella pneumoniae [36]): 128 µg/mL (≈ 304 µM); MIC (Klebsiella pneumoniae [37]): 4 µg/mL (≈ 9.49 µM)
